Where a chain is given by its changes, count along the chain named.
Tests used:
Settings in all cases: stereoisomer not certain
OR11H2 (Homo sapiens) = target: T1, OR11H2 (Homo sapiens) (UniProt Q8NH07)
T1 sequence (whole entry): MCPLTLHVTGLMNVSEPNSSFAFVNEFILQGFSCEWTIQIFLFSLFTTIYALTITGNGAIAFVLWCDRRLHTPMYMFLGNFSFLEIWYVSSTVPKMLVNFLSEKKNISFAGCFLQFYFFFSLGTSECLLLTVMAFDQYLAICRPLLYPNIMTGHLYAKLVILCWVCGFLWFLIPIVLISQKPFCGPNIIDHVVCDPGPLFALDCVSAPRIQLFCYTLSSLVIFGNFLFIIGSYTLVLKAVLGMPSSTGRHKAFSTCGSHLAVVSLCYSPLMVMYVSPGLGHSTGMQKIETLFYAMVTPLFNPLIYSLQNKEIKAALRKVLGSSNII
Procedure, shortened: (§1)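 Assay methods differ from source to source, frequently being transient luciferase assays in mammalian cell lines. For each receptor–molecule pair, the label responsive (active) applies when the original authors judged the measured signal statistically different from baseline, and non-responsive (inactive) applies otherwise.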

OR11H4 (Homo sapiens) = target: T2, OR11H4 (Homo sapiens) (UniProt Q8NGC9)
T2 sequence (whole entry): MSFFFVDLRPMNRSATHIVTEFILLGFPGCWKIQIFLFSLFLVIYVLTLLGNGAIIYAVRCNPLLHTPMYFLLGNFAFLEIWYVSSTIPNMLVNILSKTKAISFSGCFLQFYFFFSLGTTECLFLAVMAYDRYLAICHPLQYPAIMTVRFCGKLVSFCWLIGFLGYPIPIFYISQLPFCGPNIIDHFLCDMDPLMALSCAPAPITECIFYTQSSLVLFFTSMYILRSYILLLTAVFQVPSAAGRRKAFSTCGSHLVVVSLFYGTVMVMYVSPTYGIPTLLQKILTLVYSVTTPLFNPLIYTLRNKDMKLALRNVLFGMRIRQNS
Procedure, shortened: as §1

OR11H6 (Homo sapiens) = target: T3, OR11H6 (Homo sapiens) (UniProt Q8NGC7)
T3 sequence (whole entry): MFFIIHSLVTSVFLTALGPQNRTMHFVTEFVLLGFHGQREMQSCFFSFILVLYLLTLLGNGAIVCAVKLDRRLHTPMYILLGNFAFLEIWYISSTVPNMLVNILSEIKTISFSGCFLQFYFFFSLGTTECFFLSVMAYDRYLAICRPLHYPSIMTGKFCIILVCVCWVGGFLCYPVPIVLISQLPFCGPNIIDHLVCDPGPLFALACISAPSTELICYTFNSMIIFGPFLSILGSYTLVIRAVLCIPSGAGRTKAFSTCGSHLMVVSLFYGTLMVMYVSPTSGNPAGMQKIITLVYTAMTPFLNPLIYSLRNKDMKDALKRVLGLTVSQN
Procedure, shortened: as §1

OR11L1 (Homo sapiens) = target: T4, OR11L1 (Homo sapiens) (UniProt Q8NGX0)
T4 sequence (whole entry): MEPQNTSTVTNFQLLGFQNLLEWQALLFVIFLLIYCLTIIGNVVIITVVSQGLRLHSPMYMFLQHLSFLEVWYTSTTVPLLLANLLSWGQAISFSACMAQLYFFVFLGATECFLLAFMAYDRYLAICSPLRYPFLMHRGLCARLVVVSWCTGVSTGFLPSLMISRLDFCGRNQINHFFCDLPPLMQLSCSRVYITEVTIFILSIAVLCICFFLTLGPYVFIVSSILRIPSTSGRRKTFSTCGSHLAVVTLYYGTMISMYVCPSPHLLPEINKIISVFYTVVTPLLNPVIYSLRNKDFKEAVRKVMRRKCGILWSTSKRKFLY
Procedure, shortened: as §1

OR12D2 (Homo sapiens) = target: T5, OR12D2 (Homo sapiens) (UniProt P58182)
T5 sequence (whole entry): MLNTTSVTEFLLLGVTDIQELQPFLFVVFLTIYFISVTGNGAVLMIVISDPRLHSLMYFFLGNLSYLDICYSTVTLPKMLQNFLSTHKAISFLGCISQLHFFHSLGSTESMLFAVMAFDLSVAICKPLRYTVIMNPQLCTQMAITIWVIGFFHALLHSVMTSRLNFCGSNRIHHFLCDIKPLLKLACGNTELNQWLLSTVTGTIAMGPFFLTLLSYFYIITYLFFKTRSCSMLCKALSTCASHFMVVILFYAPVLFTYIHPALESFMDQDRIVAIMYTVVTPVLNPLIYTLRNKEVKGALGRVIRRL
Procedure, shortened: as §1

OR12D3 (Homo sapiens) = target: T6, OR12D3 (Homo sapiens) (UniProt Q9UGF7)
T6 sequence (whole entry): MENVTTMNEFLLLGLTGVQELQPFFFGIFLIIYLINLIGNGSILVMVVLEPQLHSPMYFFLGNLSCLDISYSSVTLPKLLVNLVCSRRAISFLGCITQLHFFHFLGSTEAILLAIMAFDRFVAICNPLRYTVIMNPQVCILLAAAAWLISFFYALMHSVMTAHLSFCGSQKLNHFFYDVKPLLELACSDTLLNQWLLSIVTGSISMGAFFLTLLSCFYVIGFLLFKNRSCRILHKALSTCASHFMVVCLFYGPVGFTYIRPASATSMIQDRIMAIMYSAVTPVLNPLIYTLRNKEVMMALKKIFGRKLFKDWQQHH
Procedure, shortened: as §1

OR13A1 (Homo sapiens) = target: T7, OR13A1 (Homo sapiens) (UniProt Q8NGR1)
T7 sequence (whole entry): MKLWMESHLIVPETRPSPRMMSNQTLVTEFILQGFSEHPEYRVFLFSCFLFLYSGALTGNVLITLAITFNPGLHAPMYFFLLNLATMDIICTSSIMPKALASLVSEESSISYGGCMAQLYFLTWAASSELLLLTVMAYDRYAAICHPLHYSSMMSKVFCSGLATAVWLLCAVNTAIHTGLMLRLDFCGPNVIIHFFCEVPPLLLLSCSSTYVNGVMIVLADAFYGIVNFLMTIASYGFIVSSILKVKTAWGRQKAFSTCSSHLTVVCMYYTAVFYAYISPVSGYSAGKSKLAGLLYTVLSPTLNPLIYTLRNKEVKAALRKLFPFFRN
Procedure, shortened: as §1

OR13C2 (Homo sapiens) = target: T8, OR13C2 (Homo sapiens) (UniProt Q8NGS9)
T8 sequence (whole entry): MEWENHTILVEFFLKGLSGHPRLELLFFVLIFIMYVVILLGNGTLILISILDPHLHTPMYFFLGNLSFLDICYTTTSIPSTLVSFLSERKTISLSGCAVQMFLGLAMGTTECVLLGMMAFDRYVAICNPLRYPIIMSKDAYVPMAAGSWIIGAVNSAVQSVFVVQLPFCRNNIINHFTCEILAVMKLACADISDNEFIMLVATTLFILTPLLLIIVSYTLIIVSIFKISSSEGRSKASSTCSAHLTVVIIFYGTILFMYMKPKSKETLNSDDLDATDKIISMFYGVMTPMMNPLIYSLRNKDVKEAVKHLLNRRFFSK
Procedure, shortened: as §1

OR13C3 (Homo sapiens) = target: T9, OR13C3 (Homo sapiens) (UniProt Q8NGS6)
T9 sequence (whole entry): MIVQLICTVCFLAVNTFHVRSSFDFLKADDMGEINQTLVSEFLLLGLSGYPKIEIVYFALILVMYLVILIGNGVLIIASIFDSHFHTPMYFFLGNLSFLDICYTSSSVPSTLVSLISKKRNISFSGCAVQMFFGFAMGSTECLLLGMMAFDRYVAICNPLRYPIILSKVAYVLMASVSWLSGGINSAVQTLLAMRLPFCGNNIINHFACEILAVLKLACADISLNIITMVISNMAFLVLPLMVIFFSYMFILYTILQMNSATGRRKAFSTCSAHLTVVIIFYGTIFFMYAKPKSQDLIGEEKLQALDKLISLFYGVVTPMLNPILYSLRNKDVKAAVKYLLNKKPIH
Procedure, shortened: as §1

OR13C4 (Homo sapiens) = target: T10, OR13C4 (Homo sapiens) (UniProt Q8NGS5)
T10 sequence (whole entry): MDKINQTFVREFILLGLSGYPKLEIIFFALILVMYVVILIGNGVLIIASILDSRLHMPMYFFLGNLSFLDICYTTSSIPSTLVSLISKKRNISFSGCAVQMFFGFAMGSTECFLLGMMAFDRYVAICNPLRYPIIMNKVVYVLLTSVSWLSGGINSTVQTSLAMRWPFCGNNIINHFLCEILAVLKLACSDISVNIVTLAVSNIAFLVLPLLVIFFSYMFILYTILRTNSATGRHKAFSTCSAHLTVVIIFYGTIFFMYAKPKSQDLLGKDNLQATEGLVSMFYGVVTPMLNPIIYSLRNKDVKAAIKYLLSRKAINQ
Procedure, shortened: as §1

OR13C5 (Homo sapiens) = target: T11, OR13C5 (Homo sapiens) (UniProt Q8NGS8)
T11 sequence (whole entry): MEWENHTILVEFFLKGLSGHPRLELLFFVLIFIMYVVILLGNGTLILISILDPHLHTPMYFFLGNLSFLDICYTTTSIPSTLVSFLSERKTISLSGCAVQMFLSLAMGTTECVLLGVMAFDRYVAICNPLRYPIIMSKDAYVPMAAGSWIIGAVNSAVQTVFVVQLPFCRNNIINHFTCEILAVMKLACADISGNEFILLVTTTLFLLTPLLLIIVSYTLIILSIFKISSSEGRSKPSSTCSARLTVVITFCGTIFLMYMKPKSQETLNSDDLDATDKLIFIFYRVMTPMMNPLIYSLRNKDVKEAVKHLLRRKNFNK
Procedure, shortened: as §1

OR13C8 (Homo sapiens) = target: T12, OR13C8 (Homo sapiens) (UniProt Q8NGS7)
T12 sequence (whole entry): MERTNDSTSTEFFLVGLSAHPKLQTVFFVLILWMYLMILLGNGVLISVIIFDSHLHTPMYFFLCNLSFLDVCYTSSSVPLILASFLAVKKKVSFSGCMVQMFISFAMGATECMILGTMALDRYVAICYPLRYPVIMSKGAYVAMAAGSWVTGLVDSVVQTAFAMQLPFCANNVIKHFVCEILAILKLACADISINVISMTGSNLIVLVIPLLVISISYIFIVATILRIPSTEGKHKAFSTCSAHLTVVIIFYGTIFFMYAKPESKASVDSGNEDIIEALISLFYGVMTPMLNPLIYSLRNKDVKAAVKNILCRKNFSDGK
Procedure, shortened: as §1

OR13C9 (Homo sapiens) = target: T13, OR13C9 (Homo sapiens) (UniProt Q8NGT0)
T13 sequence (whole entry): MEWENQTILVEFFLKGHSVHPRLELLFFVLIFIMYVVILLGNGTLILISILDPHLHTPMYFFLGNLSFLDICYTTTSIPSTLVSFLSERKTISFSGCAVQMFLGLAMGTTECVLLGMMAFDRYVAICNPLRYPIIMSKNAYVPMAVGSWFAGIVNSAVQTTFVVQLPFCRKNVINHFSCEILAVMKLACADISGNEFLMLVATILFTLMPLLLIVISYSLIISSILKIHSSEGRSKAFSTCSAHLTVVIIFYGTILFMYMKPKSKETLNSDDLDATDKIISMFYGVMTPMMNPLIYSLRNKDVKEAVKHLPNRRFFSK
Procedure, shortened: as §1

OR13D1 (Homo sapiens) = target: T14, OR13D1 (Homo sapiens) (UniProt Q8NGV5)
T14 sequence (whole entry): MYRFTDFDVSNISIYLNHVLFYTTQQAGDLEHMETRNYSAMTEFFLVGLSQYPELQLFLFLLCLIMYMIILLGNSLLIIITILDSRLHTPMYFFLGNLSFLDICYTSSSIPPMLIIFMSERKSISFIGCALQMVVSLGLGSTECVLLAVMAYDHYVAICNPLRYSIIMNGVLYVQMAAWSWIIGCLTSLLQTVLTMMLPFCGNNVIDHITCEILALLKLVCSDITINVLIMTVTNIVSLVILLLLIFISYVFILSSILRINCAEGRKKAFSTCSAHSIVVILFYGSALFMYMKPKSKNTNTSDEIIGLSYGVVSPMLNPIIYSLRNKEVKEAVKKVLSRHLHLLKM
Procedure, shortened: as §1

OR13F1 (Homo sapiens) = target: T15, OR13F1 (Homo sapiens) (UniProt Q8NGS4)
T15 sequence (whole entry): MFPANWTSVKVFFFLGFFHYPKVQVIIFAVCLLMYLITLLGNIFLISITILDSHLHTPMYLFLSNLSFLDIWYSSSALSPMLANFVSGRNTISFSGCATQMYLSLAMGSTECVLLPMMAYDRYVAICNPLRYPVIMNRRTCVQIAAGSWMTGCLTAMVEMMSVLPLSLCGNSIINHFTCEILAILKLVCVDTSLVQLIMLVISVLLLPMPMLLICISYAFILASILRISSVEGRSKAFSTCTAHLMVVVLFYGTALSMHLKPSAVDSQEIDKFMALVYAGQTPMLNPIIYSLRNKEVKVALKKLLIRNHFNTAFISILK
Procedure, shortened: as §1

OR13G1 (Homo sapiens) = target: T16, OR13G1 (Homo sapiens) (UniProt Q8NGZ3)
T16 sequence (whole entry): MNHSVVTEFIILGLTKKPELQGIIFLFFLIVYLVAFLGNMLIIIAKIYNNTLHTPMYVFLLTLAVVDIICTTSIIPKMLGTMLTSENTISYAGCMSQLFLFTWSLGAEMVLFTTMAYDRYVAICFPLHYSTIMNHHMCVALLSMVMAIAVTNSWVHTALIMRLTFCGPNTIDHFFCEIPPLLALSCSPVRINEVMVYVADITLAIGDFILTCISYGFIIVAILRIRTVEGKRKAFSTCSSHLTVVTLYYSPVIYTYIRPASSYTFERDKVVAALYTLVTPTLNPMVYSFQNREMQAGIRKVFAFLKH
Procedure, shortened: as §1

OR11H12 (Homo sapiens) = target: T17, OR11H12 (Homo sapiens) (UniProt B2RN74)
T17 sequence (whole entry): T1 sequence (whole entry) with H7Q, S33T, I49T, R68W, Y156C, K181M, L199R, P269S
Procedure, shortened: as §1

Measured: odorant receptor agonist call

CCC(S)C(C)CO (stereo unspecified)
not listed: OR11H12 (Homo sapiens)
inactive: all other assays above

Cc1cnc(C)c(C)n1
inactive: all assays above

CCC1OC(C)=C(O)C1=O (stereo unspecified)
inactive: all assays above

O=C1CCOc2ccccc21
inactive: OR11H12 (Homo sapiens)

— the M2OR odorant receptor database
